Data from ChEMBL document CHEMBL4665875, “Synthesis, biological evaluation and in silico modeling of novel pan-genotypic NS5A inhibitors” (Bioorg Med Chem, 2020).

Columns and labels:
[1] = Cytotoxicity against HCV genotype 1b NS5A infected human HuH7 cells assessed as reduction in cell viability measured after 72 hrs by CellTiter-Glo assay; settings: HuH7 cells infected with HCV genotype 1b NS5A
[2] = Cmax in Sprague-Dawley rat at 10 mg/kg, po measured after 24 hrs by LC-MS/MS analysis; assay type: ADME, organism-based; set-up: route oral, time 24 hrs, dose 10 mg/kg; settings: in vivo, 24 h
In short: (§1)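 Male Sprague-Dawley rats (8–10 weeks), jugular-vein catheterized and fasted 12 h with water available. Oral dose of 10 mg/kg given in 0.5% methyl cellulose. Blood taken into EDTA at 15, 30 min and 1, 2, 4, 8 and 24 h. Plasma protein-precipitated with acetonitrile containing tolbutamide internal standard, held at −20 °C for 15 min, centrifuged, then analysed by LC-MS/MS.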

[3] = Half life in Sprague-Dawley rat at 10 mg/kg, po measured after 24 hrs by LC-MS/MS analysis; assay type: ADME, organism-based; settings: in vivo, 10 mg/kg, 24 h
In short: as §1

[4] = MRTlast in Sprague-Dawley rat at 2 mg/kg, iv measured after 24 hrs by LC-MS/MS analysis; assay type: ADME, organism-based; settings: in vivo
In short: (§2)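 Male Sprague-Dawley rats (8–10 weeks), jugular-vein catheterized and fasted 12 h with water available. Intravenous dose of 2 mg/kg given in 10% DMSO/10% Solutol/80% 0.05 M N-methylglucamine. Blood taken into EDTA at 5, 15, 30 min and 1, 2, 4, 8 and 24 h. Plasma precipitated with acetonitrile plus tolbutamide internal standard, then analysed by LC-MS/MS.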

[5] = Tmax in Sprague-Dawley rat at 10 mg/kg, po measured after 24 hrs by LC-MS/MS analysis; assay type: ADME, organism-based; settings: in vivo, 10 mg/kg, 24 h
In short: as §1

[6] = Oral bioavailability in Sprague-Dawley rat at 10 mg/kg, po measured after 24 hrs by LC-MS/MS analysis; assay type: ADME, organism-based; settings: in vivo
In short: as §1

[7] = Cmax in Sprague-Dawley rat at 2 mg/kg, iv measured after 24 hrs by LC-MS/MS analysis; assay type: ADME, organism-based; set-up: route intravenous, dose 2 mg/kg, time 24 hrs; settings: in vivo
In short: as §2

[8] = MRT (0 to infinity) in Sprague-Dawley rat at 10 mg/kg, po measured after 24 hrs by LC-MS/MS analysis; assay type: ADME, organism-based; settings: in vivo
In short: as §1

[9] = AUC (0 to infinity) in Sprague-Dawley rat at 10 mg/kg, po measured after 24 hrs by LC-MS/MS analysis; assay type: ADME, organism-based; set-up: route oral, time 24 hrs, dose 10 mg/kg; settings: in vivo, 24 h
In short: as §1

[10] = AUC (0 to infinity) in Sprague-Dawley rat at 2 mg/kg, iv measured after 24 hrs by LC-MS/MS analysis; assay type: ADME, organism-based; set-up: route intravenous, dose 2 mg/kg, time 24 hrs; settings: in vivo
In short: as §2

[11] = AUClast in Sprague-Dawley rat at 10 mg/kg, po measured after 24 hrs by LC-MS/MS analysis; assay type: ADME, organism-based; set-up: route oral, dose 10 mg/kg, time 24 hrs; settings: in vivo
In short: as §1

[12] = AUClast in Sprague-Dawley rat at 2 mg/kg, iv measured after 24 hrs by LC-MS/MS analysis; assay type: ADME, organism-based; set-up: route intravenous, time 24 hrs, dose 2 mg/kg; settings: in vivo
In short: as §2

[13] = Tmax in Sprague-Dawley rat at 2 mg/kg, iv measured after 24 hrs by LC-MS/MS analysis; assay type: ADME, organism-based; settings: in vivo
In short: as §2

[14] = Half life in Sprague-Dawley rat at 2 mg/kg, iv measured after 24 hrs by LC-MS/MS analysis; assay type: ADME, organism-based; settings: in vivo
In short: as §2

[15] = MRT (0 to infinity) in Sprague-Dawley rat at 2 mg/kg, iv measured after 24 hrs by LC-MS/MS analysis; assay type: ADME, organism-based; settings: in vivo
In short: as §2

[16] = MRTlast in Sprague-Dawley rat at 10 mg/kg, po measured after 24 hrs by LC-MS/MS analysis; assay type: ADME, organism-based; settings: in vivo
In short: as §1

[17] = biological target: T1, Nonstructural protein 5A (Hepatitis C virus) (UniProt Q5L478); assay: Potency index, ratio of AV-4025 IC50 to test compound IC50 for inhibition of HCV genotype 3a NS5A infected in Huh7 cells assessed as reduction in viral replication incubated 3 days and measured by bright Glo-luciferase reporter gene assay; assay type: cell-based; settings: Hepatitis C virus subtype 3a; time 3.0 day
T1 sequence (whole entry): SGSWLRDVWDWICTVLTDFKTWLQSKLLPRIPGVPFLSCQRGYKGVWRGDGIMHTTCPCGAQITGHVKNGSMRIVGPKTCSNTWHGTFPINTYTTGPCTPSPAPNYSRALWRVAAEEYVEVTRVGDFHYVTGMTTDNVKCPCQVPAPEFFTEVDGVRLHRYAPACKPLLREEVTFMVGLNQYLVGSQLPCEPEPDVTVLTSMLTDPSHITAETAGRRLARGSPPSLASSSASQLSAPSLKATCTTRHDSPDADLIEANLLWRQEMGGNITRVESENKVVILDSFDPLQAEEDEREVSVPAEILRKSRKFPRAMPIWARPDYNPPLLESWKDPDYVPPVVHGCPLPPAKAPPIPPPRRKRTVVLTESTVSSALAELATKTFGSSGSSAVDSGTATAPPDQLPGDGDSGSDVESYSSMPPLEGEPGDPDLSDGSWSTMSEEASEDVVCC

With COC(=O)N[C@H](C(=O)N1CCC[C@H]1c1ncc(-c2ccc(C#CC#Cc3cnc([C@@H]4CCCN4C(=O)[C@H](NC(=O)OC)c4ccccc4)[nH]3)c(-c3cccc(-c4ccccc4)c3)c2)[nH]1)C(C)C as the compound, how does the CC50 at 72 h [1] read?
Its CC50 at 72 h is over 10 µM.

With COC(=O)N[C@H](C(=O)N1CCC[C@H]1c1ncc(-c2ccc(C#CC#Cc3cnc([C@@H]4CCCN4C(=O)[C@H](NC(=O)OC)c4ccccc4)[nH]3)c(Sc3ccccc3)c2)[nH]1)C(C)C as the compound, how does the CC50 at 72 h [1] read?
Its CC50 at 72 h is over 10 µM.

With COC(=O)N[C@H](C(=O)N1CCC[C@H]1c1ncc(-c2ccc(C#CC#Cc3cnc([C@@H]4CCCN4C(=O)[C@H](NC(=O)OC)c4ccccc4)[nH]3)c(-c3ccc(N4CCN(C)CC4)cc3)c2)[nH]1)C(C)C as the compound, how does the CC50 at 72 h [1] read?
The CC50 at 72 h was over 10 µM.

For COC(=O)N[C@H](C(=O)N1CCC[C@H]1c1ncc(-c2ccc(C#CC#Cc3cnc([C@@H]4CCCN4C(=O)[C@H](NC(=O)OC)c4ccccc4)[nH]3)c(-c3cccc(C(C)(C)C)c3)c2)[nH]1)C(C)C, which CC50 at 72 h [1] is on record?
The CC50 at 72 h was over 10 µM.

For COC(=O)N[C@H](C(=O)N1CCC[C@H]1c1ncc(-c2ccc(C#CC#Cc3cnc([C@@H]4CCCN4C(=O)[C@H](NC(=O)OC)c4ccccc4)[nH]3)c(-c3cccc(F)c3F)c2)[nH]1)C(C)C.Cl.Cl, which Cmax [2] is on record?
Its Cmax is 15.2 ng/mL.

And the t1/2 [3]?
Its t1/2 is 2.5 h.

And the MRT last at 24 h [4]?
Its MRT last at 24 h is 3.2 h.

What about the Tmax [5] of the same compound?
Its Tmax is 0.7 h.

What about the CC50 at 72 h [1] of the same compound?
The CC50 at 72 h was over 10 µM.

What about the bioavailability [6] of the same compound?
The bioavailability was 2.4%.

And the Cmax [7]?
The Cmax was 1160 ng/mL.

What about the MRT inf [8] of the same compound?
The MRT inf was 0.4 h.

What about the AUC [9] of the same compound?
The AUC was 328.7 ng·h/mL.

What about the AUC(0-inf) [10] of the same compound?
The AUC(0-inf) was 2730 ng·h/mL.

And the AUC(0-t) at 24 h [11]?
Its AUC(0-t) at 24 h is 271 ng·h/mL.

What about the AUC(0-t) at 24 h [12] of the same compound?
The AUC(0-t) at 24 h was 2720 ng·h/mL.

What about the Tmax [13] of the same compound?
Its Tmax is 4.98 min.

What about the half-life [14] of the same compound?
Its half-life is 3.2 h.

And the MRT inf [15]?
Its MRT inf is 3.3 h.

And the MRT last at 24 h [16]?
Its MRT last at 24 h is 0.3 h.

Which CC50 at 72 h [1] does the source give for COC(=O)N[C@H](C(=O)N1CCC[C@H]1c1ncc(-c2ccc(C#CC#Cc3cnc([C@@H]4CCCN4C(=O)[C@H](NC(=O)OC)c4ccccc4)[nH]3)c(Oc3ccccc3)c2)[nH]1)C(C)C here?
Its CC50 at 72 h is over 10 µM.

With COC(=O)N[C@H](C(=O)N1CCC[C@H]1c1ncc(-c2cc(C)c(C#CC#Cc3cnc([C@@H]4CCCN4C(=O)[C@H](NC(=O)OC)c4ccccc4)[nH]3)c(-c3ccccc3)c2)[nH]1)C(C)C as the compound, how does the CC50 at 72 h [1] read?
Its CC50 at 72 h is over 10 µM.

For COC(=O)N[C@H](C(=O)N1CCC[C@H]1c1ncc(C#CC#Cc2c(F)cc(-c3cnc([C@@H]4CCCN4C(=O)[C@@H](NC(=O)OC)C(C)C)[nH]3)cc2-c2ccccc2)[nH]1)C(C)C, which CC50 at 72 h [1] is on record?
Its CC50 at 72 h is over 10 µM.

Which CC50 at 72 h [1] does the source give for COC(=O)N[C@H](C(=O)N1CCC[C@H]1c1ncc(C#CC#Cc2ccc(-c3cnc([C@@H]4CCCN4C(=O)[C@@H](NC(=O)OC)C(C)C)[nH]3)cc2)[nH]1)c1ccccc1 here?
The CC50 at 72 h was over 10 µM.

For COC(=O)N[C@H](C(=O)N1CCC[C@H]1c1ncc(C#CC#Cc2ccc(-c3cnc([C@@H]4CCCN4C(=O)[C@@H](NC(=O)OC)C(C)C)[nH]3)cc2-c2ccccc2)[nH]1)C(C)C, which CC50 at 72 h [1] is on record?
The CC50 at 72 h was over 10 µM.

With COC(=O)N[C@H](C(=O)N1CCC[C@H]1c1ncc(-c2cc(F)c(C#CC#Cc3cnc([C@@H]4CCCN4C(=O)[C@H](NC(=O)OC)c4ccccc4)[nH]3)c(-c3ccccc3)c2)[nH]1)C(C)C as the compound, how does the CC50 at 72 h [1] read?
Its CC50 at 72 h is over 10 µM.

With COC(=O)N[C@H](C(=O)N1CCC[C@H]1c1ncc(-c2ccc(C#CC#Cc3cnc([C@@H]4CCCN4C(=O)[C@H](NC(=O)OC)c4ccccc4)[nH]3)c(-c3ccc(-c4ccccc4)cc3)c2)[nH]1)C(C)C as the compound, how does the CC50 at 72 h [1] read?
Its CC50 at 72 h is over 10 µM.

With COC(=O)N[C@H](C(=O)N1CCC[C@H]1c1ncc(-c2ccc(C#CC#Cc3cnc([C@@H]4CCCN4C(=O)[C@H](NC(=O)OC)c4ccccc4)[nH]3)cc2)[nH]1)C(C)C as the compound, how does the CC50 at 72 h [1] read?
Its CC50 at 72 h is over 10 µM.

What about the Ratio IC50 [17] of the same compound?
Its Ratio IC50 is 13.
